# Experimental data gathered from unrelated publications.
# Compare with care: the assays were run in different laboratories.
# Observed: cell growth or viability
Compound,cell line,method,concentration,time,quantity,value
CC(=NNC(N)=S)c1ccc(Nc2nnc(-c3ccc(Cl)cc3)c3ccccc23)cc1,MCF7,MTT,78 nM,,cell death,9.65%
C=C(COCc1ccc(F)cc1)[C@@H]1CC[C@@H](C)C[C@H]1OCc1ccc(F)cc1,MCF7,MTT,30 µM,72 h,inhibition,46.2%
CC(=NNC(=O)c1ccccc1Cl)c1ccc(Nc2nnc(-c3ccc(Cl)cc3)c3ccccc23)cc1,MCF7,MTT,0.312 µM,24 h,viability,99.9%
CC(=O)c1nn(-c2ccc(C)cc2)/c(=N/N=C(\C)c2ccc(NC(=O)c3ccccc3)cc2)s1,MCF7,MTT,0.312 µM,,viability,4.36%
O=C(Nc1ccc(Oc2nnc(-c3ccc(Cl)cc3)c3ccccc23)cc1)c1cccc([N+](=O)[O-])c1,MCF7,MTT,78 nM,,cell death,4.29%
C[C@@H]1CC[C@@H]([C@](C)(O)Cn2cnc3ccccc32)[C@H](OCc2ccccc2)C1,MCF7,MTT,10 µM,72 h,inhibition,51%
Cc1c(C(=O)O)ccc2c3n(nc12)[C@@H]1[C@H](C3)N(CC2CC2)[C@@]2(C(=O)Nc3cc(Cl)ccc32)[C@H]1c1cccc(Cl)c1F,SJSA-1,resazurin,,,GI50,7 nM
CCOC(=O)c1nn(-c2cccc(Cl)c2)/c(=N/N=C(\C)c2ccc(NC(=O)c3ccccc3)cc2)s1,MCF7,MTT,0.625 µM,,viability,2.63%
C=CC(=O)NC1CCN(c2ncc3ncnc(Nc4ccc(Oc5ccc6c(c5)ncn6C)c(C)c4)c3n2)CC1,SW-620,,,,EC50,82.4 nM
CC(=NNC(=O)c1ccccc1)c1ccc(Nc2nnc(-c3ccc(Cl)cc3)c3ccccc23)cc1,MCF7,MTT,10 µM,,cell death,94.1%
COc1ccccc1CNC[C@@](C)(O)[C@@H]1CC[C@@H](C)C[C@H]1OCc1ccccc1,MCF7,MTT,10 µM,72 h,inhibition,46.9%
S=C(Nc1ccccc1)Nc1ccc(Oc2nnc(-c3ccc(Cl)cc3)c3ccccc23)cc1,MCF7,MTT,10 µM,,cell death,97.2%
CC(=O)c1nn(-c2ccccc2Cl)/c(=N/N=C(\C)c2ccc(NC(=O)c3ccccc3)cc2)s1,MCF7,MTT,0.312 µM,,viability,7.5%
COc1ccc(CNC[C@](O)(COCc2ccc(OC)cc2)[C@@H]2CC[C@@H](C)C[C@H]2OCc2ccc(OC)cc2)cc1,MCF7,MTT,30 µM,72 h,inhibition,101%
CC(=O)Nc1ccc(/C(C)=N/N=c2\sc(C(C)=O)nn2-c2ccc(C)cc2)cc1,MCF7,MTT,10 µM,,viability,5.39%
COc1cccc(CNC[C@@](C)(O)[C@@H]2CC[C@@H](C)C[C@H]2OCc2ccccc2)c1,MCF7,MTT,30 µM,72 h,inhibition,95.9%
O=C(Nc1ccccc1)Nc1ccc(Oc2nnc(-c3ccc(Cl)cc3)c3ccccc23)cc1,MCF7,MTT,1.25 µM,24 h,viability,3.85%
COc1ccc(CNC[C@@](C)(O)[C@@H]2CC[C@@H](C)C[C@H]2OCc2ccccc2)cc1,MCF7,MTT,10 µM,72 h,inhibition,92.4%
CCOC(=O)c1nn(-c2cccc(Cl)c2)/c(=N/N=C(\C)c2ccc(NC(=O)c3ccc(Cl)cc3)cc2)s1,MCF7,MTT,2.5 µM,,viability,3.54%
C[C@@H]1CC[C@@H]([C@](C)(O)Cn2ccnc2)[C@H](OCc2ccccc2)C1,MCF7,MTT,30 µM,72 h,inhibition,34.6%
CC(=NNC(=O)c1ccccc1Br)c1ccc(Nc2nnc(-c3ccc(Cl)cc3)c3ccccc23)cc1,MCF7,MTT,5 µM,,cell death,93.8%
